Drawing on ChEMBL document CHEMBL4513216, “Probing the Open Global Health Chemical Diversity Library for Multistage-Active Starting Points for Next-Generation Antimalarials” (ACS Infect Dis, 2020), this text covers cytotoxicity for 97 compounds.

The nature of the series: Toxicity liver stage against HepG2, at 10uM. Further details: test concentration 10 uM, cell line HepG2-A16-CD81EGFP. The class given is cell-based. Conditions: human, HepG2-A16-CD81EGFP cells; read-out: INHIBITION
A digest of the protocol: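 Uninfected HepG2-A16-CD81EGFP cells, 3 × 10^3 per well, 1536-well, plated on prespotted compound at 10 μM final, parasite-free screening media added to match infected plates; puromycin 10 μM positive, DMSO 0.5% negative; run in parallel with 48 h PbLuc assay at 37 °C, 5% CO2; viability by CellTiter-Glo luminescence, normalized to controls.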
Regarding `CCSc1ccccc1C(=O)NCCn1nc(C(F)(F)F)n(C)c1=O`, the cytotoxicity at 10 µM was 6.83%.
Turning to `COc1cc(S(=O)(=O)Nc2cn[nH]c2)ccc1Br`, the cytotoxicity at 10 µM was -1.47%.
On to `c1ccc(-c2noc(CN3CCOC(Cn4cccn4)C3)n2)nc1` (configuration not stated), for which the cytotoxicity at 10 µM is -15%.
To `CC(C)c1noc(CCNC(=O)N2CCSC(C(C)C)C2)n1` (configuration not stated) belongs -2.65%.
To `Cc1cnn(CCNc2cnc3ccccc3n2)c1` belongs 11.4%; to `CN(CC1CCN(CCO)CC1)CC(O)c1ccc(F)cc1` (configuration not stated), -52.8%.
The same measure for `CCCC(C#N)NC(=O)c1cc(Br)c2c(c1)OCCO2` (configuration not stated): -9.2%; for `Cc1cnn(CC2CCCCN2Cc2nnc(-c3ccco3)o2)c1` (configuration not stated): -10.4%; for `COc1c(CNCc2ccc(C(=O)N(C)C)cc2)c(C)nn1C`: 1.64%.
On to `NC(=O)Cn1ccc(NC(=O)C2(c3cccc(F)c3)CCC2)n1`, for which the cytotoxicity at 10 µM was -5.75%.
The same measure for `COc1ccc(SC(C)C(=O)N2CCC(O)CC2)cc1` (configuration not stated): 0.887%.
The same measure for `Cc1ccnc(OC[C@@]23CCO[C@@H]2CCN(C2CCC2)C3)n1`: 8.01%; for `O=C1C(NCc2nnc3n2CCCC3)CCN1c1ccccc1` (configuration not stated): -11.2%; for `CC(C)c1nc(CN2CCOC(Cn3cccn3)C2)no1` (configuration not stated): -9.43%.
The same measure for `CS(=O)(=O)NC1CCN(C(=O)NCc2cccnc2)CC1`: 0.796%.
Regarding `CC(C)(C)NC(=O)c1cnc2n1CCCC2`, the cytotoxicity at 10 µM is -3.32%.
The same measure for `COc1c(C2CCCN2C(=O)c2ccc(Cl)o2)c(C)nn1C` (configuration not stated): -10.4%.
The same measure for `Cc1noc(C)c1CN1CC2(CCN(C(=O)c3cscn3)CC2)CC1=O`: -8.86%.
To `c1cnc(-c2nc(CN3CCCC(N4CCCC4)C3)cs2)nc1` (configuration not stated) belongs -12%.
For the compound `CC(C)CC(=O)N1CCN(C(=O)N(C)C)CC2(CC(=O)N(C)C2)C1` (configuration not stated), the cytotoxicity at 10 µM was -20.3%.
The same measure for `CC(C(=O)NC1CC1)S(=O)(=O)Cc1noc(C(C)(C)C)n1` (configuration not stated): 9.42%.
The same measure for `Cc1ccc(OCCN(C)Cc2ccc(S(=O)(=O)N(C)C)o2)cc1`: -14.8%.
As for `Cc1noc(CN(CCO)Cc2cc(Br)ccc2F)n1`, the cytotoxicity at 10 µM amounted to 2.2%.
The same measure for `CN1CCCc2c1nc1c(c2N)CCC1`: 10.2%.
Take `CC(C)c1nccn1C1CCCN(C(=O)c2ccnc(N(C)C)c2)C1` (configuration not stated): the cytotoxicity at 10 µM amounted to 5.1%.
On to `Cc1noc([C@@H]2CCCN2C(=O)C2CCN(C(=O)C3CCC3)CC2)n1`, for which the cytotoxicity at 10 µM was -14.4%.
To `CCOc1cc(CNC(=O)N2CCC(Cc3cnn(C)c3)C2)ccn1` (configuration not stated) belongs -8.29%.
The same measure for `CCc1cc(CNC(=O)N2CCC(Cc3cnn(C)c3)C2)on1` (configuration not stated): -6.04%; for `Cc1cc2n(n1)CC(CNC1CCN(Cc3ccncc3)CC1)CN2` (configuration not stated): 1.78%.
On to `Cc1ccc(CN2CCC[C@@H]3CN(C(=O)c4ccco4)C[C@@H]32)s1`, for which the cytotoxicity at 10 µM is -1.05%.
The same measure for `CC(C)NC(=O)N1CCn2c(nnc2C2CCCN2)C1` (configuration not stated): -1.32%; for `Cc1noc(C)c1CCCNC(=O)C1CCN(C(C)C)CC1`: -7.01%.
The same measure for `CCOCCN1CCN(CCCc2nnnn2-c2ccccc2)CC1`: 6.45%; for `CN1CCc2nc(C3CCCN(S(=O)(=O)N4CCCC4)C3)ncc2C1` (configuration not stated): 2.4%; for `Cc1ccc(NC2CCN(C(=O)c3c(C)oc(C)c3C)CC2)nn1`: -2.4%.
To `Cc1ncoc1C(=O)N1CCCC(C(=O)c2cccc(OC(C)C)c2)C1` (configuration not stated) belongs 8.84%; to `Cc1ccsc1CN1CCn2c(COc3cccnc3)cnc2C1C` (configuration not stated), -99.4%.
As to `COc1ccc(Cl)cc1C(=O)N1C[C@H](C(C)C)[C@@H](N)C1`, the cytotoxicity at 10 µM worked out at 1.17%.
Regarding `CC(C)CC(O)C1CCN(Cc2ccc(N(C)C)nc2)CC1` (configuration not stated), the cytotoxicity at 10 µM was 1.75%.
For the compound `Cc1ccc(C(C)NC(=O)CCc2cnn(C)c2)cc1F` (configuration not stated), the cytotoxicity at 10 µM was -0.348%.
As to `O=S(=O)(CC1CCCO1)Nc1cc(Cl)ccc1-n1cccn1` (configuration not stated), the cytotoxicity at 10 µM is 3.55%.
To `CC(=O)N1N=C(c2ccccc2)OC1C(=O)NCCC1=CCCCC1` (configuration not stated) belongs 9.74%.
The same measure for `CCOc1ccc(CC(CNC(=O)c2occc2C)C(N)=O)cc1` (configuration not stated): 5.17%.
To `Cc1ccc2c(n1)N(Cc1cccnc1)CCN(C(=O)C1CCC1)C2` belongs 13.7%.
As to `CC(C)CN1C(=O)CO[C@@H]2CN(C(=O)N3CCOCC3)C[C@H]21`, the cytotoxicity at 10 µM was -1.68%.
The same measure for `CCc1noc(CN2CCN(CCO)CC2)n1`: -6.13%; for `CC(CC(=O)O)CC(=O)Nc1sc2c(c1C(N)=O)CCc1ccccc1-2` (configuration not stated): 8.26%.
The same measure for `CCCN(C(=O)COC)c1nc2c(s1)CCc1c-2cnn1C`: 5.15%; for `O=S(=O)(c1ccccc1)N1C[C@@H]2COC[C@]2(CN2CCOCC2)C1`: 2.32%; for `Cc1ccc(Nc2cc(N3CCN(S(C)(=O)=O)CC3)nc(C)n2)cc1`: 6.91%.
The same measure for `O=C1CN(Cc2cn(C3CCN(C4CSCCSC4)CC3)nn2)CCN1`: -48.8%; for `COc1ccccc1-n1cc(C(=O)NCCCn2ccnn2)cn1`: -6.01%; for `O=C(NCCc1cccs1)N1CCCC1CCCO` (configuration not stated): 5.82%.
Turning to `COCCN1CCC(CNc2nccc(-c3cnn(C)c3)n2)CC1`, the cytotoxicity at 10 µM is -130%.
The same measure for `CC(C)CN1CCCn2nc(CNC(=O)CCCc3cn[nH]c3)cc2C1`: -6.36%; for `O=C1CC(NCc2ccncc2)CN1CCc1cccc(Cl)c1` (configuration not stated): -127%.
The same measure for `COC(=O)c1ccc(N(C(=O)c2ccncc2)C(C)C)c(C)c1`: 0.503%; for `Cc1ncc(C(=O)N2CCCCC2c2nc3cc(F)ccc3[nH]2)c(O)n1` (configuration not stated): -0.305%; for `COCC1CN(C(=O)Cc2ccc(F)cc2)Cc2ccnn2C1` (configuration not stated): -73.9%.
To `CCc1cc(O)n2nc(C3CCN(C(=O)c4ccccn4)CC3)cc2n1` belongs 2.29%; to `Cc1cc(C(=O)N2C[C@H](CO)C[C@H](CN3CCOCC3)C2)nc(C)n1`, 9.91%; to `COc1c(C2CCCN2Cc2noc(C(C)C)n2)c(C)nn1C` (configuration not stated), -8.93%.
Regarding `COc1ccccc1CC1CCCN(C(=O)c2nccnc2N)C1` (configuration not stated), the cytotoxicity at 10 µM worked out at 5.79%.
The same measure for `O=C(c1cccc(-n2cccn2)c1)N1CCOC(CCO)C1` (configuration not stated): 0.0642%; for `CCC(C)c1csc(NC(=O)Cc2csc(-c3nnc[nH]3)n2)n1` (configuration not stated): -29.6%; for `OCC1(O)CCN(Cc2ccc(C3CCCCO3)o2)CC1` (configuration not stated): -5.95%.
The same measure for `COc1cc(C)c(NC(=O)NCCn2cccc2)cc1OC`: 0.414%; for `Cc1nc(C(C)C)sc1C(=O)N(C)Cc1nc(-c2ccccn2)no1`: -0.683%; for `COc1cc(CNC(=O)Nc2nnc(C(C)C)s2)ccc1O`: -2.22%.
Turning to `CCNc1cc2c(nn1)CCN(C(=O)c1ccc3cc[nH]c3c1)C2`, the cytotoxicity at 10 µM was -6.95%.
To `COCc1c(C(=O)NC2CCCC2)nnn1-c1ccc(C)cc1` belongs 5.97%.
In the case of `Cc1ccc(C2COCCN2C(=O)c2cccc(N(C)C)c2)o1` (configuration not stated), the cytotoxicity at 10 µM is 8.99%.
To `CCN1CC2(CC1=O)CN(C(=O)NC(C)C)CCN(C(=O)NC(C)C)C2` belongs -1.73%.
To `Cc1nn(C)c(Cl)c1C1CCCN1CCc1ccccn1` (configuration not stated) belongs 4.6%; to `CN(C)C(=O)CNC(=O)c1cc(Br)c2c(c1)OCCO2`, 16.4%.
The same measure for `CC(=O)N1CCN(C(=O)CCc2cc(Br)cs2)CC1`: -9.74%.
`CN(C)C(=O)COCC1CN(S(C)(=O)=O)Cc2ncn(C)c21` (configuration not stated): the cytotoxicity at 10 µM was 4.39%.
Consider `O=C(CC1NC(N2CCc3ccccc32)=NC1=O)Nc1ccccc1` (configuration not stated), for which the cytotoxicity at 10 µM is -1.3%.
The same measure for `CN(C)CC1CN(Cc2cc(Cl)cc3cccnc23)CCO1` (configuration not stated): 5.26%; for `CCn1cc(-c2cncn2CCc2ccc3c(c2)OCCO3)cn1`: 18.7%.
`CC(C)c1cc(NC(=O)c2ccc(C(=O)NC(C)(C)C)cc2)[nH]n1`: the cytotoxicity at 10 µM was -0.164%.
To `CC(=O)Nc1ccc(C(=O)NCCCn2cccc2)cc1` belongs -2.66%; to `COc1ccc(CC(=O)NC(C)c2nc3cccnc3n2C(C)C)cc1` (configuration not stated), -11.7%; to `O=C(NCC1CCOCC1)[C@@H]1C[C@@H]2[C@@H](CCN2Cc2nccs2)O1`, 0.11%.
To `CN(C)CCN1CCO[C@H]2CN(Cc3cnn(C)c3)C[C@H]21` belongs 1.82%.
Regarding `COCCc1noc(CN2CCCC2Cn2nc(C)cc2C)n1` (configuration not stated), the cytotoxicity at 10 µM was -1.92%.
In the case of `CCN(CC)C(=O)CCCNC(=O)c1csc(NC2CC2)n1`, the cytotoxicity at 10 µM amounted to 8.67%.
To `CCn1cc(CN(C)S(=O)(=O)N2CCCC2c2ccco2)cn1` (configuration not stated) belongs 9.14%.
Turning to `Cc1cnn(CC2CCCCN2C(=O)c2cnc3n[nH]c(C)c3c2)c1` (configuration not stated), the cytotoxicity at 10 µM was -26.2%.
The same measure for `Cc1ccc(OCc2occc2C(=O)N2CCCCC(N)C2)cc1` (configuration not stated): -8.84%; for `CC(Nc1cccc2c1OCCO2)C(=O)Nc1cccc(C#N)c1` (configuration not stated): 4.7%.
To `Cn1ncc(NC(=O)Cn2ccc(-c3ccc(F)cc3)n2)n1` belongs 1.05%; to `Cc1noc2ncnc(N(C)Cc3ccco3)c12`, 2.57%; to `Cc1cc(CN2CCN(C(c3ccccc3)c3ccccc3)CC2)no1`, -6.56%.
The same measure for `CC(Cc1ccco1)NC(=O)NCc1ncnn1C` (configuration not stated): 2.02%; for `CC(C)c1ccc(OCn2ccc(C(=O)N3CCCC3)n2)cc1`: 12.7%.
On to `CC(O)CN1CCC(CNCc2cn(-c3ccccc3)nn2)CC1` (configuration not stated), for which the cytotoxicity at 10 µM stood at 3.31%.
